Data set [1] relates to Liver microsome. Put plainly: Covalent binding in human liver microsomes measured per mg of protein using radiolabelled compound at 10 uM after 1 hr incubation by liquid scintillation counting.
Data set [2] concerns Liver microsome. Put plainly: Metabolic activation in human liver microsomes assessed as [3H]GSH adduct formation rate measured per mg of protein at 100 uM by [3H]GSH trapping assay.
Data set [3] has as its target T1, CYP2C9 (Homo sapiens, UniProt P11712). Put plainly: Time dependent inhibition of CYP2C9 (unknown origin) at 10 uM by LC/MS system. Type of data set: ADME. The procedure, abridged: (§1)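 Human liver microsomes at 1.0 mg/mL were preincubated 0 or 30 min with compound and NADPH-generating system in 0.1 M sodium phosphate, then diluted ten-fold into incubation containing 200 μM tolbutamide (final) for 10 min to probe CYP2C9. Percent of matched no-inhibitor control was determined at each time. Inactivation = 100 × [1 − ratio of 30-min to 0-min values]; 10% threshold.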

Data set [4] in a line: Intrinsic clearance for reactive metabolites formation per mg of protein based on cytochrome P450 (unknown origin) inactivation rate by TDI assay. Conditions: human.
The nature of data set [5]: Intrinsic clearance for reactive metabolites formation assessed as summation of [3H]GSH adduct formation rate-based reactive metabolites formation and cytochrome P450 (unknown origin) inactivation rate-based reactive metabolites formation. The conditions noted are these: human.
Data set [6] deals with Liver microsome. The conditions noted are these: human, microsomes, 100 µM.
For the next data set, the target named is T2, CYP1A2 (Homo sapiens, UniProt P05177).
T2 sequence (P05177 whole entry): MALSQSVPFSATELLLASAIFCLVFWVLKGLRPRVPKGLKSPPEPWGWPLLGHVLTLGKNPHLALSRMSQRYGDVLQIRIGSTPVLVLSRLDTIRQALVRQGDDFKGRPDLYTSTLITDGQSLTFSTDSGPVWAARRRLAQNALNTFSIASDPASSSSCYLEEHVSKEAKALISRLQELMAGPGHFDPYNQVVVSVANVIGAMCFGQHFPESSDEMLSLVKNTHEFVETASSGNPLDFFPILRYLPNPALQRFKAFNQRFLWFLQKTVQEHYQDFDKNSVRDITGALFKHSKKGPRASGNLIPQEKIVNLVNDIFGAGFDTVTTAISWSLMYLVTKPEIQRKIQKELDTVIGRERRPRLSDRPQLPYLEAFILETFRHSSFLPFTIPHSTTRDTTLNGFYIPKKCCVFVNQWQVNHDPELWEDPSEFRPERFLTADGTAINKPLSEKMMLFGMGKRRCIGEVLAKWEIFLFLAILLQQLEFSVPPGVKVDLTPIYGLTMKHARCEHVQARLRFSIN
In words: in vitro.

The target in data set [7] is T3, CYP2B6 (Homo sapiens, UniProt P20813).
T3 sequence (P20813 whole entry): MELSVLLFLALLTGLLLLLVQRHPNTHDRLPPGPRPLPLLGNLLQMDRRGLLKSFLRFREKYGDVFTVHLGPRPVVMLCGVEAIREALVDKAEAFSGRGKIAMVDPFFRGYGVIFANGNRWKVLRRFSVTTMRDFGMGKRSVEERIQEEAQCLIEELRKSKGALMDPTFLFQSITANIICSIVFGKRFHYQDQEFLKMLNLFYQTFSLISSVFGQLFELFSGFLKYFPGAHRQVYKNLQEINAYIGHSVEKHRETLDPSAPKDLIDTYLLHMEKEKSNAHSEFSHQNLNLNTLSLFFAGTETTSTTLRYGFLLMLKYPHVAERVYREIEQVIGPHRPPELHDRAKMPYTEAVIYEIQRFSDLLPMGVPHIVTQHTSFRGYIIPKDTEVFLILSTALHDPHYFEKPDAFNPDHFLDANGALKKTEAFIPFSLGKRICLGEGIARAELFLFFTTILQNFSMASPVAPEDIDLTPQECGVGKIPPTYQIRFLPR
In words: in vitro.

A further data set has as its target CYP2C19 (Homo sapiens, UniProt P33261). Put plainly: in vitro.
The target in data set [8] is T4, CYP2D6 (Homo sapiens, UniProt P10635). In words: in vitro.
In data set [9] the target is T5, CYP3A4 (Homo sapiens, UniProt P08684). In words: in vitro.
Data set [10] concerns the target T6, CYP2C8 (Homo sapiens, UniProt P10632).
T6 sequence (P10632 whole entry): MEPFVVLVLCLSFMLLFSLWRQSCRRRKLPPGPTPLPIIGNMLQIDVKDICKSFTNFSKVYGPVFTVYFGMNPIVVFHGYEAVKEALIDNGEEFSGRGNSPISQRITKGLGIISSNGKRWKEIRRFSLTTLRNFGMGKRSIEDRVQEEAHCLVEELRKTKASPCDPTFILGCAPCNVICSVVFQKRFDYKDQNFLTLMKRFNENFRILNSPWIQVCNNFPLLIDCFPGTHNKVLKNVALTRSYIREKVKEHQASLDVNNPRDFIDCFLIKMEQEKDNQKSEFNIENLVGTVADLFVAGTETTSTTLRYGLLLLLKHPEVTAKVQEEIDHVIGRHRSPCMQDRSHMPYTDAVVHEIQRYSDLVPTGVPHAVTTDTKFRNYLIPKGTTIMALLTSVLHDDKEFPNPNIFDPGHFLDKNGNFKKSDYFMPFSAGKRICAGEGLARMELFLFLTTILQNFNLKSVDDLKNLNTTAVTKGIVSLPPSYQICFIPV
Put plainly: in vitro.

Data set [11] concerns the target T3, CYP2B6. Put plainly: Time dependent inhibition of CYP2B6 (unknown origin) at 3 uM by LC/MS system. It counts as ADME.
Data set [12] addresses T5, CYP3A4. In words: Time dependent inhibition of CYP3A4 (unknown origin) at 10 uM by LC/MS system. It counts as ADME. Summed up:
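CYP3A4: human liver microsomes at 0.5 mg/mL in preincubation, 0.1 M sodium phosphate, NADPH-generating system, 0 or 30 min. Ten-fold dilution into incubation with 2.5 μM midazolam (final), 10 min. Each value is relative to the matched control without inhibitor. % enzyme inactivation = 100 × [1 − %control(30 min)/%control(0 min)]; 10% threshold.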

The target in data set [13] is T1, CYP2C9. Put plainly: Time dependent inhibition of CYP2C9 (unknown origin) at 30 uM by LC/MS system. It counts as ADME. The procedure, abridged:
as §1

Data set [14] concerns the target T4, CYP2D6. In words: Time dependent inhibition of CYP2D6 (unknown origin) at 30 uM by LC/MS system. It counts as ADME. Summed up: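 Preincubation with HLMs at 1.0 mg/mL in 0.1 M sodium phosphate plus NADPH-generating system for 0 or 30 min, then tenfold dilution into incubation containing 30 μM dextromethorphan for 10 min; chromatographic read-out. Activity relative to controls without inhibitor; inactivation = 100×[1 − %control(30 min)/%control(0 min)], threshold 10%. Initial 100 μM lowered where reversible inhibition was strong.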

The target in data set [15] is T6, CYP2C8. Put plainly: Time dependent inhibition of CYP2C8 (unknown origin) at 30 uM by LC/MS system. Type of data set: ADME. The procedure, abridged: (§2)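 CYP2C8 in human liver microsomes (1.0 mg/mL in preincubation), 0.1 M sodium phosphate, NADPH-generating system. Preincubation 0 or 30 min, then ten-fold dilution into incubation with 10 μM paclitaxel (final) for 10 min. Activity is taken relative to the matched no-inhibitor control. % inactivation = 100 × [1 − %control(30 min)/%control(0 min)]; threshold 10%.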

Data set [16] deals with T4, CYP2D6. In words: Time dependent inhibition of CYP2D6 (unknown origin) at 10 uM by LC/MS system. It counts as ADME. The procedure, abridged: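 CYP2D6 activity was measured with 30 μM dextromethorphan (final) after 0 or 30 min preincubation of compound with human liver microsomes (1.0 mg/mL) and NADPH-generating system in 0.1 M sodium phosphate. A ten-fold dilution was followed by a 10-min incubation. % inactivation = 100 × [1 − %control(30 min)/%control(0 min)]; threshold 10%.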

In data set [17] the target is T1, CYP2C9. Put plainly: in vitro.
Data set [18] addresses T3, CYP2B6. Put plainly: Time dependent inhibition of CYP2B6 (unknown origin) at 10 uM by LC/MS system. Type of data set: ADME. Summed up: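 CYP2B6 in human liver microsomes (1.0 mg/mL in preincubation), 0.1 M sodium phosphate, NADPH-generating system. Preincubation 0 or 30 min, then ten-fold dilution into incubation solution containing 50 μM bupropion (final) for 10 min. Activity is expressed as percent of the matched no-inhibitor control. % inactivation = 100 × [1 − control(30 min)/control(0 min)]; threshold 10%.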

The target of data set [19] is T6, CYP2C8. In words: Time dependent inhibition of CYP2C8 (unknown origin) at 3 uM by LC/MS system. Type of data set: ADME. Summed up: as §2

Some results are limits rather than exact numbers.

T5 sequence (P08684 whole entry): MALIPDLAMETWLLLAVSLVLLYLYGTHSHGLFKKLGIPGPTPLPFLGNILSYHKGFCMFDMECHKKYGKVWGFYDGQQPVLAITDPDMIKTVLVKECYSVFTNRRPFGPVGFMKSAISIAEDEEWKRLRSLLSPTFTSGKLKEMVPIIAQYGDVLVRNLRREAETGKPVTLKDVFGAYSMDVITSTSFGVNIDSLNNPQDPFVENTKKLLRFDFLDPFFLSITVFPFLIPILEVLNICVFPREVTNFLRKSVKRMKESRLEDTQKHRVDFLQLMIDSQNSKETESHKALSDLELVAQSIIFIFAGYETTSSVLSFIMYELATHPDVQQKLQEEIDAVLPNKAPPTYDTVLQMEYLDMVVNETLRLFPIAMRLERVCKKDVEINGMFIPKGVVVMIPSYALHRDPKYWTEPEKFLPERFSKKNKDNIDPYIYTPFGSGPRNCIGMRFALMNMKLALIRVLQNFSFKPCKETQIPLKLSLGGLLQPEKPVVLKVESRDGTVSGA
T1 sequence (P11712 whole entry): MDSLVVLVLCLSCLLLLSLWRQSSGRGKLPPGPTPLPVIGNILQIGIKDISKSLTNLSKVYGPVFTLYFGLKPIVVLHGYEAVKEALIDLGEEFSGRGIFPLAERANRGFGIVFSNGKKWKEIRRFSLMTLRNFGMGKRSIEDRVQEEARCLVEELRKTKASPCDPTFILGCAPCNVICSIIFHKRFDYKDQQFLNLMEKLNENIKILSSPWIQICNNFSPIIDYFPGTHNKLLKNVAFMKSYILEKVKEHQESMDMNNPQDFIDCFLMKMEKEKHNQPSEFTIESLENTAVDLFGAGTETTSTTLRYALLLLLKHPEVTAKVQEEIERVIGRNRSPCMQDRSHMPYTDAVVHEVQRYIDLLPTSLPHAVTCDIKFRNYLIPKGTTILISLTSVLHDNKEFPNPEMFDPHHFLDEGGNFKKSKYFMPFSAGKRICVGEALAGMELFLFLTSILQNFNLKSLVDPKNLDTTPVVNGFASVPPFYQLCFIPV
T4 sequence (P10635 whole entry): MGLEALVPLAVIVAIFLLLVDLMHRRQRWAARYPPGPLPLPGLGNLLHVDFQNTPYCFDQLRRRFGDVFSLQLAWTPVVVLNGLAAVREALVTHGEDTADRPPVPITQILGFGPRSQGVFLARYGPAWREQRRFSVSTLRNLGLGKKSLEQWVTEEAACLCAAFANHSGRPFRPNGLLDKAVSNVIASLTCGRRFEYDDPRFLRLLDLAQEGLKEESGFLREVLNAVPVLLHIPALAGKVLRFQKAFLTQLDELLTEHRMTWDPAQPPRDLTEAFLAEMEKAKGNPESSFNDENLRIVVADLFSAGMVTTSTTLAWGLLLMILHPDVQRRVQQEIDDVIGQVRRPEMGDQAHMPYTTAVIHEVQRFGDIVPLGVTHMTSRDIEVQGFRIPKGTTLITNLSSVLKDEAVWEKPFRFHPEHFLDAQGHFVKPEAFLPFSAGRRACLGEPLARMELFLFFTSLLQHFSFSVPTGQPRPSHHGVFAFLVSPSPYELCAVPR
Chain of CYP2C19 (P33261 whole entry): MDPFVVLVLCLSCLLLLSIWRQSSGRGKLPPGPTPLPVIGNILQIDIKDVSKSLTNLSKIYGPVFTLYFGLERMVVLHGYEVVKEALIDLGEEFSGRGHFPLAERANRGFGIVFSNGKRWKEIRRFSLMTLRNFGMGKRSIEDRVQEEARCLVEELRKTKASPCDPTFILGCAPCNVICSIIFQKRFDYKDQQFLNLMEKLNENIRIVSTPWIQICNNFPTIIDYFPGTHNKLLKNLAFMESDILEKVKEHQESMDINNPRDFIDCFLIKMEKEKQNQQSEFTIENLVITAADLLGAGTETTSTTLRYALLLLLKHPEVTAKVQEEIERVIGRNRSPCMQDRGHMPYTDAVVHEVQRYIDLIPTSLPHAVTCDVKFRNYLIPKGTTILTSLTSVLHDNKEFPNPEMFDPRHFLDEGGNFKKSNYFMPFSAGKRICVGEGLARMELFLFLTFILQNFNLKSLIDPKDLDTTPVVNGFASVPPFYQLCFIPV

The molecule `O=C(O)COc1ccc(C(=O)c2cccs2)c(Cl)c1Cl` showed a PB in the data set with Liver microsome [1] of 436.7 pmol. In addition, the Drug metabolism in the data set with Liver microsome [2] was found to be 4.2 pmol/min. This molecule registered an inhibition at 10 µM on CYP2C9 [3] of 28%. Also, the results for the clearance in data set [4] and in [5] were 0.069 µL/min/mg and 0.111 µL/min/mg, respectively. The CLH in the data set on Liver microsome [6] came out at 0.042 µL/min/mg. The inhibition at 100 µM is less than 10% at CYP1A2; less than 10% on CYP2B6 [7]; 35% against CYP2C19 (microsomes); less than 10% against CYP2D6 [8]; less than 10% against CYP3A4 [9]; less than 10% on CYP2C8 [10].

On to `CCOC(=O)C1=C(COCCN)NC(C)=C(C(=O)OC)C1c1ccccc1Cl` (stereo not given) [AMLODIPINE], for which, at CYP2B6 [11], the inhibition at 3 µM is less than 10%. This molecule showed a PB in the data set with Liver microsome [1] of 7.1 pmol. In addition, the Drug metabolism entry in the data set with Liver microsome [2] is listed as “metabolite_not_detected”. Moreover, on CYP3A4 [12], the inhibition at 10 µM is less than 10%. Besides, the inhibition at 30 µM on CYP2C9 [13] and on CYP2D6 [14] was less than 10% each time. Further, the inhibition at 100 µM at CYP1A2 was less than 10%; on CYP2C19 (human liver microsomes), less than 10%; at CYP2D6 [8] it was less than 10%; on CYP3A4 [9] it was 42%; on CYP2C8 [10], less than 10%.

For the molecule `CCN(CC)Cc1cc(Nc2ccnc3cc(Cl)ccc23)ccc1O` [AMODIAQUINE], the PB in the data set on Liver microsome [1] is recorded as 208.1 pmol. Moreover, in the data set on Liver microsome [2], the Drug metabolism is on record as 2.1 pmol/min. On CYP2C8 [15], this molecule registered an inhibition at 30 µM of less than 10%. On CYP2D6 [16], this molecule showed an inhibition at 10 µM of less than 10%. Moreover, the clearance in data set [5] was determined as 0.021 µL/min/mg. Further, the CLH in the data set on Liver microsome [6] was 0.021 µL/min/mg. Moreover, the inhibition at 100 µM on CYP1A2, at CYP2B6 [7], against CYP2C9 [17], at CYP2C19 (microsomes) and against CYP3A4 [9] was less than 10% throughout.

As for `CCc1oc2ccccc2c1C(=O)c1cc(Br)c(O)c(Br)c1` [BENZBROMARONE], the inhibition at 10 µM on CYP2B6 [18] and on CYP3A4 [12] was less than 10% in each case. In the data set with Liver microsome [1], the PB was determined as 389.9 pmol. Besides, the Drug metabolism in the data set with Liver microsome [2] is reported as 3 pmol/min. On CYP2C8 [19], this molecule registered an inhibition at 3 µM of less than 10%. The clearance was 0.002 µL/min/mg in data set [4] and 0.032 µL/min/mg in [5]. Besides, the CLH in the data set with Liver microsome [6] worked out at 0.03 µL/min/mg. The inhibition at 100 µM against CYP1A2 is 12%; on CYP2C19 (human liver microsomes), less than 10%; on CYP2D6 [8], less than 10%.

These data come from ChEMBL document CHEMBL3526118, “Combination of GSH trapping and time-dependent inhibition assays as a predictive method of drugs generating highly reactive metabolites” (Drug Metab Dispos, 2011).
